Assay outcomes: PubChem, Broad Institute
The sample as a whole holds a higher share of hits than the screen did.
IDH1 mut inh: IDH1 R132H (human) inhibition; O75874; IDH1 R132H reductase, diaphorase/resazurin fluorescence, 60 min; inhibition, % at 10 µM; 0.18% of 70,000 active; AID 624101; in the data active = inhibition above about 34%; inconclusive = no clear call, values can overlap the other calls; inactive = below about 11%
Target sequence (O75874 whole entry R132H): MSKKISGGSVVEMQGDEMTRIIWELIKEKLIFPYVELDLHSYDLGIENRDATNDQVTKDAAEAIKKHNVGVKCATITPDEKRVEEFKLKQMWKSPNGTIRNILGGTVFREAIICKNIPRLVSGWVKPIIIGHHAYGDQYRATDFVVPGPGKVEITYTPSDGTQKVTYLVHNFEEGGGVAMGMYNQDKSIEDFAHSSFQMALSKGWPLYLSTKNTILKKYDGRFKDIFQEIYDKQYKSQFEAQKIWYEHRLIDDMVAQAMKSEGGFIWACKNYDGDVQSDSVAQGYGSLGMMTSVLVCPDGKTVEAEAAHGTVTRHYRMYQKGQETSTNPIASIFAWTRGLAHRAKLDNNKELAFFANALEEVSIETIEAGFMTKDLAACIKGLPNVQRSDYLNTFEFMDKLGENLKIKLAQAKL
KDM4C inh: blocks human GASC-1 (KDM4C) demethylase activity | Q9H3R0 | GST-KDM4C 2-372, H3K9me3 peptide, LANCE TR-FRET | inhibition, % at 12.5 µM | 0.15% of 96,000 active | AID 720574;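 active = mean replicate inhibition above about 25%, with at least 55% of replicates also reaching it, limit read from the data, passing the limit was not always enough; inconclusive = only one of those two conditions met; inactive = neither condition met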
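System: N-terminal GST-fused human GASC-1 (KDM4C) fragment, residues 2-372; amount: enzyme final amount 10 nM; incubation: reaction 30 min RT, detection step 1 h RT; medium: HEPES buffer, pH 7.5, plus ascorbate; technique: LANCE TR-FRET, Eu antibody, ULight-streptavidin, EDTA, ex 340 nm, em 618/671 nm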
T cruzi growth-1: T. cruzi proliferation inhibition | T. cruzi beta-gal in NIH3T3, GalScreen luminescence, 90 h | inhibition, % at 8.34 µM | 5.9% of 77,000 active | AID 624255;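 active = mean inhibition above about 93%, with at least 55% of replicates each passing it, limit read from the data, passing the limit was not always enough; inconclusive = only one of those two conditions holds; inactive = neither condition holds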
T cruzi growth-2: Trypanosoma cruzi proliferation inhibition. shares compounds with T cruzi growth-1. T. cruzi beta-gal in NIH3T3, GalScreen luminescence, 90 h. inhibition, % at 8.35 µM. 72% of 5,600 active. AID 651739;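 active = mean replicate inhibition above about 95% and at least 55% of replicates individually reaching it, limit read from the data; inconclusive = only one of the two criteria is met; inactive = neither criterion is met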
T cruzi growth-3: blocks T. cruzi growth in NIH3T3 host cells; shares compounds with T cruzi growth-1; T. cruzi beta-gal in NIH3T3, GalScreen luminescence, 90 h; inhibition, % at 2.09 µM; 21% of 5,600 active;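 active = mean inhibition above about 95%, with at least 55% of replicates also reaching it, limit read from the data; inconclusive = meets just one of the two conditions; inactive = meets neither condition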
NIH3T3 tox: NIH/3T3 (mouse) viability loss | shares compounds with T cruzi growth-1 | NIH/3T3 viability, CellTiter-Glo ATP luminescence, 90 h | cytotoxicity (signal decrease), % at 8.35 µM | 14% of 5,600 active | AID 651742;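 active = mean signal decrease across replicates above about 35% based on untreated-well scatter, with enough replicates individually passing, limit read from the data; inconclusive = no rule stated though some were filed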
3T3 cytotox 2: cytotoxicity in mouse NIH/3T3 fibroblasts; shares compounds with T cruzi growth-1; AID 651744; inhibition, % at 24.9 µM; NIH/3T3 viability, CellTiter-Glo ATP luminescence, 90 h; 56% of 5,600 active;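 active = mean loss of cell viability signal at or above a set limit, and enough replicates individually reaching it; inconclusive = meets only the mean limit or only the replicate share; inactive = meets neither condition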
A number is an active result; - = inactive; ? = inconclusive; . = no result given.

SMILES	IDH1 mut inh	KDM4C inh	T cruzi growth-1	T cruzi growth-2	T cruzi growth-3	NIH3T3 tox	3T3 cytotox 2
COc1ccccc1C#Cc1ccc([C@H]2[C@H]3CN(CCC(F)(F)F)CCCCN3[C@H]2CO)cc1	.	-	-	.	.	.	.
CCCNC(=O)N1[C@H](CO)[C@@H](c2ccccc2)[C@@H]1CNC(=O)c1cccc(F)c1	.	-	-	.	.	.	.
CS(=O)(=O)N(CC(=O)Nc1ccc(Br)cc1F)c1cccc([N+](=O)[O-])c1	-	.	.	.	.	.	.
CNC[C@@H]1OCCCC[C@@H](C)Oc2ccc(NC(=O)Nc3ccc4c(c3)OCO4)cc2C(=O)N([C@H](C)CO)C[C@@H]1C	.	-	95	-	-	-	-
C[C@@H]1CCCCO[C@H](CN(C)Cc2ccc3c(c2)OCO3)[C@H](C)CN([C@@H](C)CO)C(=O)c2cc(NC(=O)Nc3cccc4ccccc34)ccc2O1	-	-	116.3	-	103.1	-	103.4
CC=Cc1ccc2n(c1=O)C[C@@H]1[C@@H](CO)[C@H](C(=O)N3CCOCC3)N(Cc3ccccc3)[C@H]21 (mixture of isomers)	.	-	101	100	-	-	-
N#C[C@@H]1[C@@H](c2ccccc2)[C@@H](CO)N1S(=O)(=O)Cc1ccccc1	-	-	-	.	.	.	.
COc1cccc(S(=O)(=O)Nc2ccc3c(c2)[C@@H]2C[C@@H](CC(=O)NCc4ccc(Cl)cc4)O[C@@H](CO)[C@@H]2O3)c1	-	-	-	.	.	.	.
C[C@@H]1CN([C@@H](C)CO)C(=O)c2cc(NC(=O)NC3CCCCC3)ccc2O[C@@H](C)CCCCO[C@H]1CN(C)S(=O)(=O)c1ccc(F)cc1	-	-	?	-	-	-	-
COc1ccc(-c2ccccc2[C@@H]2[C@@H](CO)N(C(=O)NC3CCCC3)[C@H]2C#N)cc1	.	-	.	.	.	.	.
C[C@H](CO)N1C[C@H](C)[C@@H](CN(C)Cc2ccccn2)Oc2cc(C3=CCCC3)ccc2S1(=O)=O	-	-	.	.	.	.	.
COc1ccc(S(=O)(=O)Nc2ccc3c(c2)C(=O)N([C@H](C)CO)C[C@@H](C)[C@H](CN(C)Cc2ccc(Cl)c(Cl)c2)O3)cc1	.	-	120	102	-	-	104
O=C(C[C@@H]1CC[C@@H]2[C@H](COC[C@@H](O)CN2Cc2cccc(C(F)(F)F)c2)O1)NCc1ccccc1	.	-	-	.	.	.	.
CC(C)C#Cc1ccc([C@@H]2[C@H](C#N)N(C(=O)c3cccc(F)c3)[C@H]2CO)cc1	.	-	?	-	106	-	78
COC(=O)C[C@H]1CC[C@H]2[C@@H](COc3ccc(NC(=O)c4cccs4)cc3C(=O)N2C)O1	.	-	.	.	.	.	.
Cc1ccc(S(=O)(=O)N(C)C[C@H]2Oc3cc(-c4cccc(F)c4)ccc3S(=O)(=O)N([C@@H](C)CO)C[C@H]2C)cc1	-	-	119	103	?	-	49
CCCC#Cc1cnc2c(c1)C(=O)N([C@@H](C)CO)C[C@@H](C)[C@H](CN(C)S(=O)(=O)c1cccc(OC)c1)O2	.	-	-	.	.	.	.
COc1cccc(-c2ccc([C@H]3[C@@H](CO)N4C(=O)CN(C(=O)C5CCOCC5)C[C@@H]34)cc2)c1	.	-	.	.	.	.	.
O=C(c1cccc(F)c1)N1CCCCN2[C@H](C1)[C@@H](c1ccc(-c3ccncc3)cc1)[C@@H]2CO	.	-	-	.	.	.	.
O=C(C[C@@H]1CC[C@@H](NC(=O)Nc2ccc(C(F)(F)F)cc2)[C@@H](CO)O1)NCc1cc(F)cc(F)c1	-	-	-	.	.	.	.
COc1ccc(S(=O)(=O)N(C)C[C@@H]2OCCCC[C@H](C)Oc3ccc(NS(=O)(=O)c4ccccc4)cc3C(=O)N([C@@H](C)CO)C[C@@H]2C)cc1	-	-	-	.	.	.	.
COc1cccc(C(=O)NC(c2ccc(C)cc2)c2cc(Cl)c3cccnc3c2O)c1 (stereo unspecified)	-	.	.	.	.	.	.
C[C@@H]1CN([C@H](C)CO)C(=O)c2cc(NC(=O)Nc3ccc(F)cc3)ccc2O[C@@H]1CN(C)S(=O)(=O)c1ccc(F)cc1	-	-	-	.	.	.	.
O=C(C1CCOCC1)N1CC[C@H]2[C@H](CO)Nc3ccc(Br)cc3[C@H]21	.	-	-	.	.	.	.
CCCC#Cc1ccc2c(c1)O[C@H](CN(C)C(=O)c1ccccc1F)[C@@H](C)CN([C@H](C)CO)S2(=O)=O	-	-	111.0	110.2	-	-	-
SMILES	IDH1 mut inh	KDM4C inh	T cruzi growth-1	T cruzi growth-2	T cruzi growth-3	NIH3T3 tox	3T3 cytotox 2
C[C@@H]1CCCCO[C@@H](CN(C)Cc2ccc(C(F)(F)F)cc2)[C@H](C)CN([C@@H](C)CO)C(=O)c2cc(NC(=O)Nc3ccc(F)cc3)ccc2O1	-	-	-	.	.	.	.
O=S(=O)(c1ccc(F)cc1)N1CCCCN2[C@H](CO)[C@H](c3ccc(-c4ccccc4F)cc3)[C@@H]2C1	.	.	111	104	-	-	94
O=S(=O)(c1ccc(F)cc1)N1CCCCN2[C@@H](CO)[C@@H](c3ccc(-c4ccccc4F)cc3)[C@@H]2C1	.	.	-	.	.	.	.
CC(C)NC(=O)N(C)C[C@@H]1OCCCC[C@H](C)Oc2ccc(NC(=O)Nc3ccc(C(F)(F)F)cc3)cc2C(=O)N([C@@H](C)CO)C[C@@H]1C	-	-	?	109	-	-	-
CO[C@@H]1CN(C)C(=O)c2cc(NS(=O)(=O)c3cccc(F)c3)ccc2OC[C@@H](C)N(Cc2cc(F)ccc2F)C[C@H]1C	-	-	?	103	?	-	-
C/C=C/c1ccc([C@H]2[C@@H](CO)N(c3ncc(CC)s3)[C@H]2C#N)cc1	.	-	97.8	-	-	-	-
CO[C@H](CN(C)S(=O)(=O)c1ccc(Cl)cc1)[C@@H](C)CN(C(=O)Nc1ccccc1F)[C@H](C)CO	-	-	-	.	.	.	.
COc1cccc(S(=O)(=O)N(C)C[C@@H]2Oc3ncc(C#CC(C)C)cc3C(=O)N([C@H](C)CO)C[C@H]2C)c1	-	-	-	.	.	.	.
CCC(=O)N1CCCCN2[C@H](C1)[C@@H](c1ccc(C#Cc3ccccc3F)cc1)[C@@H]2CO	.	-	100	100	-	50	105
COc1ccc(S(=O)(=O)N(C)C[C@H]2Oc3ccc(NC(=O)C4CC4)cc3CC(=O)N([C@H](C)CO)C[C@H]2C)cc1	-	-	-	.	.	.	.
C[C@@H]1CCCCO[C@@H](CN(C)Cc2ccc3c(c2)OCO3)[C@H](C)CN([C@@H](C)CO)C(=O)c2cc(NC(=O)Nc3cccc4ccccc34)ccc2O1	.	-	?	104.4	?	-	46.8
CC(=O)N(C)C[C@H]1Oc2cc(-c3ccc(F)cc3)ccc2S(=O)(=O)N([C@H](C)CO)C[C@H]1C	-	-	-	.	.	.	.
Cc1cccc(-c2ccc([C@@H]3[C@H]4CN(Cc5cncnc5)CCCCN4[C@H]3CO)cc2)c1	.	-	103	-	-	-	102
O=C(C[C@@H]1C=C[C@@H](NC(=O)Nc2ccccc2)[C@@H](CO)O1)NCc1cccc(F)c1	-	-	-	.	.	.	.
C[C@H](CO)N1C[C@H](C)[C@H](CN(C)C(=O)C2CCCCC2)Oc2cc(-c3cncnc3)ccc2S1(=O)=O	.	-	.	.	.	.	.
O=S(=O)(c1ccc(F)cc1)N1CCCCN2[C@@H](CO)[C@H](c3ccc(-c4ccccc4F)cc3)[C@@H]2C1	.	.	106.3	-	-	77.5	100.4
O=C(Nc1ccc(Cl)cc1)N1C[C@@H]2[C@H](c3ccccc31)[C@H](CO)N2C(=O)c1ccccn1	.	-	-	.	.	.	.
